The results in this text go back to ChEMBL document CHEMBL5120856, “New salicylic acid derivatives, double inhibitors of glycolate oxidase and lactate dehydrogenase, as effective agents decreasing oxalate production” (Eur J Med Chem, 2022).

Series [1] concerns the target T1, 2-Hydroxyacid oxidase 1 (Homo sapiens) (UniProt Q9UJM8).
T1 sequence (whole entry): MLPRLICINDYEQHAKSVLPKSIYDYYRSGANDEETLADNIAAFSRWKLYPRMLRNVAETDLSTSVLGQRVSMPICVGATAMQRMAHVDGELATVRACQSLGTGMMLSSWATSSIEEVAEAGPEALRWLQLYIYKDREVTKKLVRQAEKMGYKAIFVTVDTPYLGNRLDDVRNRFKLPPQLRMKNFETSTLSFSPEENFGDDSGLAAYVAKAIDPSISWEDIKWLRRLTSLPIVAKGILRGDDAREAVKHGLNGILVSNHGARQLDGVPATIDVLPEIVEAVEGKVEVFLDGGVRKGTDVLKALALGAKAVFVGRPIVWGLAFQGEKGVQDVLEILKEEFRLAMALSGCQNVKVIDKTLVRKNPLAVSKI
Kind of series: Inhibition of N-terminal His-tagged human recombinant glycolate oxidase expressed in Escherichia coli BL21 (DE3) cells using glycolate as substrate at 20 uM preincubated for 5 mins followed by substrate addition and measured after 1 min in the presence of DCHBS by horseradish peroxidase coupled colorimetric method relative to control. Particulars: time 6.0 min.

The target of series [2] is T2, 2-Hydroxyacid oxidase 1 (Mus musculus) (UniProt Q9WU19).
T2 sequence (whole entry): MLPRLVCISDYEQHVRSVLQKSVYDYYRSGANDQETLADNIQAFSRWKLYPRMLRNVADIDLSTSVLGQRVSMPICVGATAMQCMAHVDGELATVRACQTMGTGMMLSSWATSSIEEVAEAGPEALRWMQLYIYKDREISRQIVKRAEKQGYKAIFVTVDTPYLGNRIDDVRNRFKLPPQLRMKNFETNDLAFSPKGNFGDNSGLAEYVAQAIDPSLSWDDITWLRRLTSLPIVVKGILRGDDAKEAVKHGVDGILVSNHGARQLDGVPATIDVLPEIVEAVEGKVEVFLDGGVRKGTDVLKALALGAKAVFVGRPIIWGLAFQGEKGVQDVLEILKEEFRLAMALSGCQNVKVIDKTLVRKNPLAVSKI
Kind of series: Inhibition of N-terminal His-tagged mouse recombinant glycolate oxidase expressed in Escherichia coli BL21 (DE3) cells using glycolate as substrate at 20 uM preincubated for 5 mins followed by substrate addition and measured after 1 min in the presence of DCHBS by horseradish peroxidase coupled colorimetric method relative to control. Particulars: time 6.0 min.

A further series concerns HEK293. Kind of series: Cytotoxicity against HEK293 cells assessed as reduction in cell viability upto 50 uM measured after 48 hrs by MTT assay. It counts as toxicity, cell-based. As to conditions: human, hek293, 48 h.
The target in series [3] is T3, L-lactate dehydrogenase A chain (Homo sapiens, UniProt P00338). Description: Inhibition of human recombinant LDHA using pyruvate as substrate at 10 uM preincubated for 10 mins followed by substrate addition and measured every 60 sec for 10 mins in the presence of NADH by fluorescence assay relative to control. Particulars: time 20.0 min. The gist of the method:
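Recombinant human LDHA or LDHB (0.015 U/mL) with NADH 150 μM and inhibitor 10 μM in 50 mM phosphate pH 7, 10 min rt baseline read; pyruvate 1 mM added, NADH fluorescence (ex 340/em 460 nm) read every 60 s for 10 min; baseline-corrected slope versus 100% activity control; four replicates.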

Series [4] concerns the target T4, 2-Hydroxyacid oxidase 1 (Homo sapiens, UniProt Q9UJM8).
T4 sequence (Q9UJM8 whole entry): T1 sequence (whole entry)
Description: Inhibition of N-terminal His-tagged human recombinant glycolate oxidase expressed in Escherichia coli BL21 (DE3) cells using glycolate as substrate preincubated for 10 mins followed by substrate addition and measured after 10 mins by Amplex red and horseradish peroxidase based fluorescence assay.

The target of series [5] is T5, 2-Hydroxyacid oxidase 1 (Mus musculus, UniProt Q9WU19).
T5 sequence (Q9WU19 whole entry): T2 sequence (whole entry)
Description: Inhibition of N-terminal His-tagged mouse recombinant glycolate oxidase expressed in Escherichia coli BL21 (DE3) cells using glycolate as substrate preincubated for 10 mins followed by substrate addition and measured after 10 mins by Amplex red and horseradish peroxidase based fluorescence assay.

The target of series [6] is T3, L-lactate dehydrogenase A chain. Description: Inhibition of human recombinant LDHA using pyruvate as substrate preincubated for 10 mins followed by substrate addition and measured every 60 sec for 10 mins in the presence of NADH by fluorescence assay.
In series [7] the target is L-lactate dehydrogenase B chain (Homo sapiens, UniProt P07195). Kind of series: Inhibition of human recombinant LDHB using pyruvate as substrate preincubated for 10 mins followed by substrate addition and measured every 60 sec for 10 mins in the presence of NADH by fluorescence assay.
Chain of L-lactate dehydrogenase B chain (P07195 whole entry): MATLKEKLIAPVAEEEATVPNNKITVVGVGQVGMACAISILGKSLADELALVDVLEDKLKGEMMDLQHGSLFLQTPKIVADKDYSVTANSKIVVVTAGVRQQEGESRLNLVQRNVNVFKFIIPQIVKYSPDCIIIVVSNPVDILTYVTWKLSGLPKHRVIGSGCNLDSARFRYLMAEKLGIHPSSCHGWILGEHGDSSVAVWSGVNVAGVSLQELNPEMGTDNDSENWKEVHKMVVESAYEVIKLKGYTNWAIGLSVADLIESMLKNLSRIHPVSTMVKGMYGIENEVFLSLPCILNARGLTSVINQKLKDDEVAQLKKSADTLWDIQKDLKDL
Series [8] deals with Hepatocyte. Kind of series: Inhibition of GO/LDHA in hyperoxaluric-primary hepatocyte isolated from Agxt1 knockdown PH1 C57BL/6 mouse assessed as relative oxalate output at 10 uM measured at 24 hrs in the presence of glycolate relative to control. It is filed as cell-based. The gist of the method:
(§1)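 Agxt1-/- mouse primary hepatocytes cultured with 5 mM glycolate, inhibitor at 10 μM; extracellular oxalate measured by colorimetric kit 24 and 48 h after inhibitor addition; relative oxalate = oxalate with inhibitor over oxalate without inhibitor; negative values mean below detection limit; mean of three/four replicates ± SD.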

Series [9] deals with Hepatocyte. Kind of series: Inhibition of GO/LDHA in hyperoxaluric-primary hepatocyte isolated from Agxt1 knockdown PH1 C57BL/6 mouse assessed as relative oxalate output at 10 uM measured at 48 hrs in the presence of glycolate relative to control. It is filed as cell-based. The gist of the method: as §1
Series [10] relates to Hepatocyte. Description: Inhibition of GO/LDHA in hyperoxaluric-primary hepatocyte isolated from Grhpr-knockdown PH2 C57BL/6 mouse assessed as relative oxalate output at 10 uM measured at 24 hrs in the presence of glycolate relative to control. It counts as cell-based. The gist of the method:
(§2)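 Grhpr-/- mouse primary hepatocytes cultured with 10 mM glycolate, inhibitor at 10 μM; extracellular oxalate determined colorimetrically at 24 and 48 h post-treatment, expressed relative to untreated medium (RO); negative RO means below detection limit; three/four replicates, mean ± SD.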

The subject of series [11] is Hepatocyte. Description: Inhibition of GO/LDHA in hyperoxaluric-primary hepatocyte isolated from Grhpr-knockdown PH2 C57BL/6 mouse assessed as relative oxalate output at 10 uM measured at 48 hrs in the presence of glycolate relative to control. It is filed as cell-based. The gist of the method: as §2
Series [12] has as its system Hepatocyte. Description: Inhibition of GO/LDHA in hyperoxaluric-primary hepatocyte isolated from Hoga1-knockdown PH3 C57BL/6 mouse assessed as relative oxalate output at 10 uM measured at 24 hrs in the presence of hydroxyproline relative to control. It counts as cell-based. The gist of the method:
(§3)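 Hoga1-/- mouse primary hepatocytes challenged with 10 mM hydroxyproline, inhibitor 10 μM; extracellular oxalate measured by colorimetric kit 24 and 48 h after dosing, given as ratio to oxalate without inhibitor; negative values are below detection limit; mean of three/four replicates ± SD.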

In series [13] the test system is Hepatocyte. Description: Inhibition of GO/LDHA in hyperoxaluric-primary hepatocyte isolated from Hoga1-knockdown PH3 C57BL/6 mouse assessed as relative oxalate output at 10 uM measured at 48 hrs in the presence of hydroxyproline relative to control. It counts as cell-based. The gist of the method:
as §3

Series [14] concerns Hepatocyte. Description: Cytotoxicity against hyperoxaluric-primary hepatocyte isolated from Hoga1-knockdown PH3 C57BL/6 mouse assessed as cell death at 10 uM by MTS assay. It is filed as toxicity, cell-based. Particulars: hepatocytes, Hoga1-knockdown PH3, 10 µM. The gist of the method: (§4)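 Primary hepatocytes from Agxt1-/- (PH1, 5 mM glycolate), Grhpr-/- (PH2, 10 mM glycolate) or Hoga1-/- (PH3, 10 mM hydroxyproline) mice, incubated with inhibitor at 10 μM; viability followed through the oxalate assay by MTS tetrazolium method.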
In general terms: Tetrazolium assays rely on reduction of a dye to a coloured formazan, in cell work by metabolically active cells.

Series [15] concerns Hepatocyte. Kind of series: Cytotoxicity against hyperoxaluric-primary hepatocyte isolated from Grhpr-knockdown PH2 C57BL/6 mouse assessed as cell death at 10 uM by MTS assay. It counts as toxicity, cell-based. Particulars: hepatocytes, Grhpr-knockdown PH2 (primary hyperoxaluria type 2). The gist of the method:
as §4

The subject of series [16] is Hepatocyte. Description: Cytotoxicity against hyperoxaluric-primary hepatocyte isolated from Agxt1-knockdown PH1 C57BL/6 mouse assessed as cell death at 10 uM by MTS assay. It is filed as toxicity, cell-based. Particulars: hepatocytes, Agxt1-knockdown PH1, 10 µM. The gist of the method: as §4
Series [17] relates to Hepatocyte. Kind of series: Inhibition of GO/LDHA in hyperoxaluric-primary hepatocyte isolated from Agxt1 knockdown PH1 C57BL/6 mouse assessed as reduction in extracellular oxalate concentration at 10 uM measured at 48 hrs in the presence of glycolate relative to control. Also noted: scale not given: the % may be the effect or the level left. It counts as cell-based. The gist of the method:
as §1

Series [18] is described as follows: Inhibition of GO/LDHA in hyperoxaluric-primary hepatocyte isolated from Agxt1 knockdown PH1 C57BL/6 mouse measured at 24 hrs in the presence of 5 mM glycolate. It counts as cell-based. The gist of the method:
(§5)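 Agxt1-/- hepatocytes with 5 mM glycolate; eight inhibitor concentrations per replicate; extracellular oxalate measured colorimetrically at 24 or 48 h; EC50 as mean of three/four replicates ± SD.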

The nature of series [19]: Inhibition of GO/LDHA in hyperoxaluric-primary hepatocyte isolated from Agxt1 knockdown PH1 C57BL/6 mouse measured at 48 hrs in the presence of 5 mM glycolate. It is filed as cell-based. The gist of the method: as §5

The structures appear in SMILES notation.

In the case of `O=C(O)c1cc(-c2ccc(CNCc3cccnc3)o2)ccc1O`, the inhibition in series [1] and in series [2] was < 50% in each case.

As to `COc1cccc2c1C(=O)c1c(O)c3c(c(O)c1C2=O)C[C@@](O)(C(=O)CO)C[C@@H]3O[C@H]1C[C@H](N)[C@H](O)[C@H](C)O1` [DOXORUBICIN], the Activity result in the series with HEK293 is given as “Non-Toxic”.

For the compound `O=C(O)c1cc(-c2ccc(CNCc3ccc(O)cc3)o2)ccc1O`, the figures for the inhibition in series [1], in [2] and in series [3] were < 50%, < 50% and 18%, respectively.

For the compound `O=C(O)c1cc(-c2ccc(CN3CCCCC3)o2)ccc1O`, the inhibition in series [1] and in series [2] was < 50% each time.

On to `CCN(CC)CC.O=C(O)c1cc(-c2ccc(CN(Cc3ccccc3)Cc3ccco3)o2)ccc1O`, for which the IC50 at 2-Hydroxyacid oxidase 1 [4] amounted to 16.8 µM; at 2-Hydroxyacid oxidase 1 [5], 8 µM; in series [6], 2.3 µM; in series [7], 4.3 µM. The fold change (FC) is -0.09 in the series on Hepatocyte [8]; 0.42 in the series on Hepatocyte [9]; 0.31 in the series on Hepatocyte [10]; 0.34 with Hepatocyte [11]; 0.22 with Hepatocyte [12]; 0.3 with Hepatocyte [13]. The Activity result in the series on Hepatocyte [14] was “Non-Toxic”; with Hepatocyte [15], “Non-Toxic”; in the series on Hepatocyte [16] it was “Non-Toxic”; in the series on Hepatocyte [17], 60%. Besides, the EC50 in series [18] came to 0.5 µM; in series [19] it was 0.6 µM.

As for `COc1ccc(CNCc2ccc(-c3ccc(O)c(C(=O)O)c3)o2)cc1`, the inhibition was < 50% in [1], < 50% in series [2] and 18% in series [3].

For the compound `CC(C)(C)C(O)/C=C/c1ccc2c(c1)OCO2` (stereo unspecified) [STIRIPENTOL], the fold change (FC) in the series with Hepatocyte [10] is 0.27; with Hepatocyte [11], 0.33; in the series with Hepatocyte [12], 0.7; in the series with Hepatocyte [13], 0.49. Besides, the Activity entry in the series with Hepatocyte [14], in the series on Hepatocyte [15] and in the series on Hepatocyte [16] was “Non-Toxic” throughout.

Turning to `C#CCN(Cc1ccc(-c2ccc(O)c(C(=O)O)c2)o1)Cc1ccc(-c2ccc(O)c(C(=O)O)c2)o1.N.N`, the IC50 at 2-Hydroxyacid oxidase 1 [4] is 2 µM; at 2-Hydroxyacid oxidase 1 [5] it was 0.8 µM; in series [6], 1.6 µM; in [7], 2.3 µM. For the same compound, the fold change (FC) in the series on Hepatocyte [8] stood at 0.44; with Hepatocyte [10], 0.2; in the series with Hepatocyte [11], 0.25; with Hepatocyte [12] it was 0.21; with Hepatocyte [13], 0.52. Besides, the Activity result in the series on Hepatocyte [14], in the series on Hepatocyte [15], in the series with Hepatocyte [16] and with HEK293 was “Non-Toxic” in each case.

For `O=C(O)c1cc(-c2ccc(CNCc3ccc([N+](=O)[O-])cc3)o2)ccc1O`, the inhibition in [1] and in [2] was < 50% in each case. The IC50 in [6] is 8 µM.

For the compound `N.O=C(O)c1cc(-c2ccc(CNc3ccc([N+](=O)[O-])cc3)o2)ccc1O`, the IC50 on 2-Hydroxyacid oxidase 1 [4] came out at 10.3 µM; at 2-Hydroxyacid oxidase 1 [5], 5.4 µM; in [6], 1.5 µM; in series [7], 5.9 µM. In addition, the fold change (FC) with Hepatocyte [8] turned out to be 0.04; with Hepatocyte [9], 0.5; with Hepatocyte [10] it was 0.6; in the series with Hepatocyte [11] it was 0.88; in the series with Hepatocyte [12] it was 0.18; in the series with Hepatocyte [13], 0.1. Besides, the Activity result in the series with Hepatocyte [14] is “Non-Toxic”; in the series with Hepatocyte [15], “Non-Toxic”; with Hepatocyte [16], “Non-Toxic”; with Hepatocyte [17] it was 50%; with HEK293, “Non-Toxic”. Moreover, the EC50 in series [18] stood at 0.6 µM; in series [19], 1.6 µM.

With `N.O=C(O)c1cc(-c2ccc(CNCc3ccccc3)o2)ccc1O`, the inhibition in series [1] and in [2] was < 50% throughout. Moreover, the IC50 in series [6] amounted to 2.5 µM; in series [7] it was 3.3 µM. In addition, the fold change (FC) with Hepatocyte [8] came to 0.18; in the series with Hepatocyte [9], 0.63. Also, the Activity entry in the series with Hepatocyte [14], with Hepatocyte [15] and in the series on Hepatocyte [16] was “Non-Toxic” throughout.

The term inhibition denotes the percentage by which the read-out fell short of the control. As a reminder, the IC50 is the concentration that inhibits the measured activity by half. The term EC50 denotes the concentration that produces a half-maximal response.
